The values below come from ChEMBL document CHEMBL1134055, “The synthesis of amino-acid functionalized beta-carbolines as topoisomerase II inhibitors” (2001).

Experiment [1] deals with NCI-H520. Kind of experiment: In vitro cell growth inhibition of H520 cell line determined using non-radioactive cell proliferation assay at a dose of 50 uM. The experiment is classed as functional, Homo sapiens. Put shortly:
(§1)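 Tetrazolium-type colorimetric proliferation assay (CellTiter 96 AQueous, non-radioactive); cells treated at 10, 50 and 100 µM; read as percent cell survival. All points in quadruplicate. Vehicle control DMSO (0.20%); m-AMSA (20, 40 µM) as reference control.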

The test system of experiment [2] is PC-3. In words: In vitro cell growth inhibition of PC3 cell line determined using Non-Radioactive Cell Proliferation Assay at a dose of 50 uM. The experiment is classed as functional, Homo sapiens. A digest of the protocol:
as §1

The test system of experiment [3] is PC-3. Kind of experiment: In vitro cell growth inhibition of PC3 cell line determined using non-radioactive cell proliferation assay at a dose of 100 uM. Type of experiment: functional, Homo sapiens. Put shortly: as §1
For experiment [4], the system named is PC-3. Kind of experiment: In vitro cell growth inhibition of PC3 cell line determined using non-radioactive cell proliferation assay at a dose of 10 uM. The experiment is classed as functional, Homo sapiens. A digest of the protocol:
as §1

Experiment [5] concerns NCI-H520. Kind of experiment: In vitro cell growth inhibition of H520 cell line determined using Non-Radioactive Cell Proliferation Assay at a dose of 100 uM. Type of experiment: functional, Homo sapiens. A digest of the protocol:
as §1

The test system of experiment [6] is NCI-H520. In words: In vitro cell growth inhibition of H520 cell line determined using non-radioactive cell proliferation assay at a dose of 10 uM. The experiment is classed as functional, Homo sapiens. Put shortly: as §1
Experiment [7] in a line: Inhibition of topo II-mediated DNA relaxation measured by topo II-mediated DNA relaxation assay; ++ indicates drug interaction with topo II. Type of experiment: functional. A digest of the protocol: (§2)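 Relaxation of supercoiled plasmid pUC18 DNA (E. coli) by topo II (2.0 units per reaction) in Tris-Cl pH 8.0 buffer with KCl, MgCl2, ATP, DTT and BSA; 1 µL of 1 mM drug in 10% DMSO per 10 µL reaction, enzyme added last; 37 °C for 30-45 min. Stopped with sarkosyl buffer, chloroform/isoamyl alcohol extraction, 1% agarose gel, ethidium stain. Densitometric qualitative scoring; gels in triplicate.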

Experiment [8] in a line: Inhibition of topo II-mediated DNA relaxation measured by topo II-mediated DNA relaxation assay; ++++ indicates drug interaction with topo II. The experiment is classed as functional. Put shortly:
as §2

Experiment [9] is described as follows: Inhibition of topo II-mediated DNA relaxation measured by topo II-mediated DNA relaxation assay; +++ indicates drug interaction with topo II. The experiment is classed as functional. Put shortly: as §2
Experiment [10] concerns NCI-H520. In words: In vitro cell growth inhibition of H520 cell line determined using non-radioactive cell proliferation assay at a dose of 100 uM. The experiment is classed as functional, Homo sapiens. A digest of the protocol:
as §1

Molecules are shown by their SMILES.

Regarding `COC(=O)[C@H](CC(C)C)NC(=O)[C@@H]1Cc2c([nH]c3ccccc23)[C@@H](c2cc(OC)c(O)c(OC)c2)N1`, the Cell survival in the experiment with NCI-H520 [1] is on record as 89.2%; with PC-3 [2] it was 98.7%; in the experiment with PC-3 [3], 87.6%; in the experiment on PC-3 [4], >100%; with NCI-H520 [5], 83.2%; in the experiment with NCI-H520 [6], 84%.

Take `COc1cc([C@@H]2c3[nH]c4ccccc4c3C[C@H]3C(=O)N[C@H](C)C(=O)N23)cc(OC)c1O`: the Cell survival with NCI-H520 [1] is 99.7%; in the experiment on PC-3 [2] it was 99.5%; with PC-3 [3] it was 95.3%; in the experiment on PC-3 [4], 82.6%; in the experiment with NCI-H520 [5], 91.5%; in the experiment on NCI-H520 [6], 93.8%.

In the case of `COC(=O)[C@@H](C)NC(=O)[C@@H]1Cc2c([nH]c3ccccc23)[C@@H](c2cc(OC)c(O)c(OC)c2)N1`, the DNA relaxation result in experiment [7] is “drug interaction with topo II”. Further, the Cell survival in the experiment with NCI-H520 [1] is >100%; in the experiment with PC-3 [2], >100%; with PC-3 [3] it was >100%; with PC-3 [4] it was 96.9%; in the experiment on NCI-H520 [5], >100%; in the experiment on NCI-H520 [6], >100%.

Regarding `COC(=O)[C@@H](CCCCN)NC(=O)[C@@H]1Cc2c([nH]c3ccccc23)[C@@H](c2cc(OC)c(O)c(OC)c2)N1`, the DNA relaxation entry in experiment [7] is given as “drug interaction with topo II”. Further, the Cell survival in the experiment with NCI-H520 [1] is 76.9%; with PC-3 [2] it was >100%; in the experiment on PC-3 [3] it was >100%; in the experiment with PC-3 [4], >100%; in the experiment with NCI-H520 [5], 87.7%; with NCI-H520 [6], 78.3%.

On to `COC(=O)[C@H](CO)NC(=O)[C@@H]1Cc2c([nH]c3ccccc23)[C@@H](c2cc(OC)c(O)c(OC)c2)N1`, for which the Cell survival is recorded as 90% in the experiment on NCI-H520 [1]; 98.5% in the experiment on PC-3 [2]; >100% in the experiment on PC-3 [3]; 99.7% in the experiment with PC-3 [4]; 79.6% with NCI-H520 [5]; 87% with NCI-H520 [6].

As to `COC(=O)[C@H](C)NC(=O)[C@@H]1Cc2c([nH]c3ccccc23)[C@@H](c2cc(OC)c(O)c(OC)c2)N1`, the Cell survival in the experiment with NCI-H520 [1] was >100%; in the experiment on PC-3 [2], 96.6%; in the experiment with PC-3 [3] it was 95.8%; with PC-3 [4] it was >100%; in the experiment on NCI-H520 [5], >100%; with NCI-H520 [6], >100%.

Take `COC(=O)[C@@H](CCSC)NC(=O)[C@@H]1Cc2c([nH]c3ccccc23)[C@@H](c2cc(OC)c(O)c(OC)c2)N1`: the Cell survival in the experiment with NCI-H520 [1] is listed as >100%; in the experiment on PC-3 [2], >100%; in the experiment with PC-3 [3], >100%; in the experiment on PC-3 [4], >100%; in the experiment with NCI-H520 [5] it was 89.6%; with NCI-H520 [6], >100%.

With `COC(=O)[C@@H](NC(=O)[C@@H]1Cc2c([nH]c3ccccc23)[C@@H](c2cc(OC)c(O)c(OC)c2)N1)c1ccccc1`, the Cell survival is on record as 89.9% with NCI-H520 [1]; >100% with PC-3 [2]; 64.5% with PC-3 [3]; 88.5% in the experiment with PC-3 [4]; 86.8% in the experiment with NCI-H520 [5]; 82.7% in the experiment with NCI-H520 [6]. The DNA relaxation result in experiment [8] is “drug interaction with topo II”.

For the compound `COC(=O)[C@H](NC(=O)[C@@H]1Cc2c([nH]c3ccccc23)[C@@H](c2cc(OC)c(O)c(OC)c2)N1)C(C)C`, the Cell survival is listed as >100% with NCI-H520 [1]; >100% in the experiment with PC-3 [2]; >100% in the experiment with PC-3 [3]; >100% in the experiment with PC-3 [4]; 98.3% in the experiment with NCI-H520 [5]; 90% with NCI-H520 [6].

Regarding `COC(=O)[C@@H](Cc1c[nH]c2ccccc12)NC(=O)[C@@H]1Cc2c([nH]c3ccccc23)[C@@H](c2cc(OC)c(O)c(OC)c2)N1`, in experiment [9], the DNA relaxation result is recorded as “drug interaction with topo II”. In addition, the Cell survival in the experiment with NCI-H520 [1] was 35.2%; in the experiment on PC-3 [2] it was 84.9%; in the experiment with PC-3 [3], 62.4%; with PC-3 [4], >100%; with NCI-H520 [5] it was 7.2%; with NCI-H520 [6], >100%.

`COC(=O)[C@H](Cc1ccc(O)cc1)NC(=O)[C@@H]1Cc2c([nH]c3ccccc23)[C@@H](c2cc(OC)c(O)c(OC)c2)N1`: the Cell survival in the experiment on NCI-H520 [1] is >100%; in the experiment on PC-3 [2], 96.4%; with PC-3 [3], 94.9%; with PC-3 [4], >100%; with NCI-H520 [5], 98.6%; with NCI-H520 [6], >100%.

For `COC(=O)[C@H](CCCCN)NC(=O)[C@@H]1Cc2c([nH]c3ccccc23)[C@@H](c2cc(OC)c(O)c(OC)c2)N1`, the Cell survival in the experiment on NCI-H520 [1] is >100%; with PC-3 [2], 91.2%; in the experiment with PC-3 [3], 90.6%; in the experiment on PC-3 [4] it was 95.2%; in the experiment on NCI-H520 [5], >100%; with NCI-H520 [6], 99.3%.

Regarding `COC(=O)CNC(=O)[C@@H]1Cc2c([nH]c3ccccc23)[C@@H](c2cc(OC)c(O)c(OC)c2)N1`, the Cell survival with NCI-H520 [1] is on record as >100%; in the experiment on PC-3 [2] it was >100%; in the experiment on PC-3 [3] it was 88.8%; in the experiment on PC-3 [4] it was 99.7%; in the experiment on NCI-H520 [5] it was >100%; in the experiment on NCI-H520 [6], >100%.

On to `COC(=O)[C@@H](Cc1ccccc1)NC(=O)[C@@H]1Cc2c([nH]c3ccccc23)[C@@H](c2cc(OC)c(O)c(OC)c2)N1`, for which the Cell survival is 33% in the experiment with NCI-H520 [1]; >100% in the experiment with PC-3 [2]; 63.6% in the experiment with PC-3 [3]; >100% in the experiment on PC-3 [4]; 6.7% with NCI-H520 [5]; 77.6% with NCI-H520 [6].

As to `COC(=O)[C@@H](NC(=O)[C@@H]1Cc2c([nH]c3ccccc23)[C@@H](c2cc(OC)c(O)c(OC)c2)N1)C(C)C`, the Cell survival turned out to be 85.4% in the experiment with NCI-H520 [1]; 93.1% with PC-3 [2]; 95.3% in the experiment with PC-3 [3]; 91.9% in the experiment on PC-3 [4]; 93.6% in the experiment on NCI-H520 [5]; 87.6% with NCI-H520 [6].

On to `COC(=O)[C@H](NC(=O)[C@@H]1Cc2c([nH]c3ccccc23)[C@@H](c2cc(OC)c(O)c(OC)c2)N1)c1ccccc1`, for which the DNA relaxation result in [9] is “drug interaction with topo II”. The Cell survival in the experiment on NCI-H520 [1] is on record as >100%; with PC-3 [2], >100%; in the experiment on PC-3 [3], >100%; in the experiment with PC-3 [4], >100%; with NCI-H520 [5], 99.2%; with NCI-H520 [6], >100%.

Consider `COC(=O)[C@@H](CC(C)C)NC(=O)[C@@H]1Cc2c([nH]c3ccccc23)[C@@H](c2cc(OC)c(O)c(OC)c2)N1`, for which the DNA relaxation entry in experiment [7] is given as “drug interaction with topo II”. Moreover, the Cell survival was 84.3% with NCI-H520 [1]; >100% with PC-3 [2]; 99.4% in the experiment on PC-3 [3]; >100% in the experiment on PC-3 [4]; 80.6% in the experiment with NCI-H520 [5]; 85.2% in the experiment on NCI-H520 [6].

With `COC(=O)[C@H](Cc1c[nH]c2ccccc12)NC(=O)[C@@H]1Cc2c([nH]c3ccccc23)[C@@H](c2cc(OC)c(O)c(OC)c2)N1`, the Cell survival turned out to be 61.1% in the experiment with NCI-H520 [1]; 77% with PC-3 [2]; 6.7% in the experiment with PC-3 [3]; 95.7% with PC-3 [4]; 2.8% in the experiment with NCI-H520 [5]; 67.9% with NCI-H520 [6].

As to `COc1cc([C@@H]2c3[nH]c4ccccc4c3C[C@H]3C(=O)N4CCC[C@H]4C(=O)N23)cc(OC)c1O`, the Cell survival with NCI-H520 [1], in the experiment on PC-3 [2], with PC-3 [3], in the experiment on PC-3 [4], in the experiment on NCI-H520 [10] and with NCI-H520 [6] was >100% throughout.

On to `COC(=O)[C@H](CCSC)NC(=O)[C@@H]1Cc2c([nH]c3ccccc23)[C@@H](c2cc(OC)c(O)c(OC)c2)N1`, for which the Cell survival in the experiment with NCI-H520 [1] stood at 91.2%; in the experiment on PC-3 [2], 88.2%; in the experiment on PC-3 [3] it was 76.8%; in the experiment on PC-3 [4], 96.7%; with NCI-H520 [5] it was 79.9%; in the experiment on NCI-H520 [6], 99.2%.

For the compound `COc1cc([C@@H]2c3[nH]c4ccccc4c3C[C@H]3C(=O)NCC(=O)N23)cc(OC)c1O`, the Cell survival in the experiment on NCI-H520 [1] is recorded as 69.2%; in the experiment with PC-3 [2] it was >100%; in the experiment on PC-3 [3], 86.6%; in the experiment with PC-3 [4], >100%; with NCI-H520 [5] it was 51.9%; in the experiment on NCI-H520 [6], 91.6%.

Take `COC(=O)[C@@H](Cc1ccc(O)cc1)NC(=O)[C@@H]1Cc2c([nH]c3ccccc23)[C@@H](c2cc(OC)c(O)c(OC)c2)N1`: the Cell survival was 79% in the experiment on NCI-H520 [1]; >100% in the experiment on PC-3 [2]; 89.8% in the experiment with PC-3 [3]; 88.5% in the experiment on PC-3 [4]; 83.2% in the experiment with NCI-H520 [5]; >100% with NCI-H520 [6].
